Reference: ChEMBL document CHEMBL1141222, “Antitrypanosomal, antileishmanial, and antimalarial activities of quaternary arylalkylammonium 2-amino-4-chlorophenyl phenyl sulfides, a new class of trypanothione reductase inhibitor, and of N-acyl derivatives of 2-amino-4-chlorophenyl phenyl sulfide” (J Med Chem, 2005)
Values after ≈ are worked out from the molar mass of the structure shown.

Tests used:
[1] = system: Trypanosoma cruzi; assay: Antitrypanosomal activity against Trypanosoma cruzi Tulahuan; assay type: functional, organism-based
[2] = biological target: T1, Trypanothione reductase (Trypanosoma cruzi, UniProt P28593); assay: (§1) Mixed inhibition of trypanothione reductase from Trypanosoma cruzi using TSST substrate
T1 sequence (P28593 whole entry): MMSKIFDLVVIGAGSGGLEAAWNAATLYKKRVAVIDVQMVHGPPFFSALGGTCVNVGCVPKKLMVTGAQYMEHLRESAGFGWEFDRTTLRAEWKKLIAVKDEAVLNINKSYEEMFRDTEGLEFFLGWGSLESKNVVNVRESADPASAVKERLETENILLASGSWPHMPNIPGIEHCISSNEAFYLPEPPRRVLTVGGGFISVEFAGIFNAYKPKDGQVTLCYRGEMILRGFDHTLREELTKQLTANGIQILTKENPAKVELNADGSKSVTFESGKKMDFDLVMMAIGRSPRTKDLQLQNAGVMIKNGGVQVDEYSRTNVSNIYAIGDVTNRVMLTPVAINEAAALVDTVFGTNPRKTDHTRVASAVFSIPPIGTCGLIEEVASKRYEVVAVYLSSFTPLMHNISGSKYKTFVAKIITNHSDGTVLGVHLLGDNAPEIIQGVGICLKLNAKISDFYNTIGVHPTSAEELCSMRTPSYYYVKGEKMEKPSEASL
Method in brief: (§2)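 E. coli JM109-expressed T. cruzi TR (3 µg/mL), 25 °C, 0.02 M HEPES pH 7.25 containing 0.15 M KCl, 1 mM EDTA and 0.1 mM NADPH. TSST as variable substrate at 30-240 µM against a series of inhibitor concentrations. Absorbance read at 340 nm. Ki and Ki′ obtained from Dixon, Lineweaver-Burk and Cornish-Bowden plots fitted to a mixed inhibition model.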

[3] = biological target: Trypanothione reductase (Trypanosoma cruzi) (UniProt P28593); assay: as §1; method in brief: as §2
Trypanothione reductase (Trypanosoma cruzi), sequence (P28593 whole entry, looked up): as the sequence (P28593 whole entry) above

[4] = system: Plasmodium falciparum; assay: Antimalarial activity against Plasmodium falciparum 3D7; assay type: functional, organism-based
Method in brief: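 Asynchronous 3D7 cultures (65-75% rings) in RPMI 1640, 5% hematocrit, 0.5% parasitemia, 37 °C, 5% CO2; top final drug concentration 30. After 24 h, [3H]-hypoxanthine ([…]) added, then 48 h more. Plates freeze/thawed and harvested; uptake by scintillation counting; IC50 by curve fit.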

[5] = system: KB; assay: Cytotoxicity in KB cells; assay type: functional, cell-based; conditions: Homo sapiens
[6] = system: Trypanosoma brucei rhodesiense; assay: Antitrypanosomal activity against Trypanosoma brucei rhodesiense STIB900; assay type: functional, organism-based
Method in brief: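 STIB900 bloodstream trypomastigotes in HMI-18 + 15% HIFCS, seeded at 2 × 10⁵/mL onto drug dilutions (top 30 µg/mL), 72 h at 37 °C, 5% CO2; pentamidine reference.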

[7] = system: Leishmania donovani; assay: Antileishmanial activity against Leishmania donovani HU3; assay type: functional, organism-based
Method in brief: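 Peritoneal exudate macrophages from CD1 mice (harvested 24 h after starch induction) held 24 h in RPMI1640 + 10% HIFCS, 37 °C, 5% CO2, then infected with hamster-spleen HU3 amastigotes at 5:1. After 24 h, drug exposure for 5 days (overlay replaced day 3), top 30 µg/mL, quadruplicate. Giemsa-stained slides scored microscopically; IC50 by curve fit. Pentostam positive control.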

[8] = biological target: T1, Trypanothione reductase; assay: Linear competitive inhibition of trypanothione reductase from Trypanosoma cruzi using (ZCG.dmapa)2 substrate
[9] = biological target: T1, Trypanothione reductase; assay: Linear competitive inhibition of trypanothione reductase from Trypanosoma cruzi using TSST substrate
[10] = biological target: T1, Trypanothione reductase; assay: Inhibitory activity against trypanothione reductase from Trypanosoma cruzi using 0.12 mM TSST substrate
Method in brief: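 Recombinant T. cruzi TR overexpressed in E. coli JM109, homogeneous by SDS-PAGE. I50 read by interpolation from velocity vs inhibitor concentration, fitted to the linear competitive equation by nonlinear regression.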

[11] = biological target: T2, Glutathione reductase, mitochondrial (Homo sapiens, UniProt P00390); assay: Inhibitory activity against human glutathione reductase at 0.5 mM
T2 sequence (P00390 whole entry): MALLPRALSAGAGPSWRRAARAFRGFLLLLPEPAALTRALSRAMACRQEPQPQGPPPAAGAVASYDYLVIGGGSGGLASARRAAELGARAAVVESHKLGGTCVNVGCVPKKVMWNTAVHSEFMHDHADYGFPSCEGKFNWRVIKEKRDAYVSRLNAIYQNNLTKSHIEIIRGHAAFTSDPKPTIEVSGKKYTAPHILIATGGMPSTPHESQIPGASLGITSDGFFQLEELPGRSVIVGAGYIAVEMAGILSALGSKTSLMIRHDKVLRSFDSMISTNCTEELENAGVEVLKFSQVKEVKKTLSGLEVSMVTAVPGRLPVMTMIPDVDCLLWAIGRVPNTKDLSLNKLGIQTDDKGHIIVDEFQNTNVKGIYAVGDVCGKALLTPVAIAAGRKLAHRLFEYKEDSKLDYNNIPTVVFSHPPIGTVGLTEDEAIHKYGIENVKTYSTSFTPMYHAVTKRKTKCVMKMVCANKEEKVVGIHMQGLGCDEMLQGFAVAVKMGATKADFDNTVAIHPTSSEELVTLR

| Structure (SMILES) | IC50 [1] [µg/mL] | IC50 [2] [µM] | Ki [2] [µM] | Ki' [3] [µM] | IC50 [4] [µg/mL] | IC50 [5] [µg/mL] | IC50 [6] [µg/mL] | IC50 [7] [µg/mL] | Ki [8] [µM] | Ki [9] [µM] | IC50 [10] [µM] | Ki [11] |
| --- | --- | --- | --- | --- | --- | --- | --- | --- | --- | --- | --- | --- |
| O=C(Nc1cc(Cl)ccc1Sc1ccccc1)c1ccc([N+](=O)[O-])cc1 | > 30 | 44.5 | 42.8 | 12.9 | > 30 | 223 (≈ 579 µM) | > 30 | > 30 | – | – | – | – |
| CC(C)(C)c1ccc([N+](C)(C)CCCN2c3ccccc3Sc3ccc(Cl)cc32)cc1 | < 1.1 | – | – | – | 0.13 | 2.88 | 0.02 | 3.8 | 66 | 0.57 | – | – |
| C[N+](C)(CCCNc1cc(Cl)ccc1Sc1ccccc1)c1ccc(OCc2ccccc2)cc1 | – | – | – | – | – | – | – | – | 6.6 | – | – | – |
| CCC(=O)Nc1cc(Cl)ccc1Sc1ccccc1 | 18.3 (≈ 62.7 µM) | 31.6 | 20 | 29.3 | > 30 | 93.1 (≈ 319 µM) | 11.3 (≈ 38.7 µM) | > 30 | – | – | – | – |
| C[N+](C)(CCCN1c2ccccc2Sc2ccc(Cl)cc21)c1ccc(Cl)c(Cl)c1 | < 1.1 | – | 0.44 | 3.5 | 0.47 | 3.5 | 0.02 | 4 | – | 0.18 | – | – |
| C[N+](C)(CCCNc1cc(Cl)ccc1Sc1ccccc1)c1ccccc1 | – | – | – | – | – | – | – | – | 14.2 | – | – | – |
| O=C(Cc1ccccc1)Nc1cc(Cl)ccc1Sc1ccccc1 | > 30 | 36.8 | 24.6 | 35.9 | 30 (≈ 84.8 µM) | > 300 | 7.4 (≈ 20.9 µM) | > 30 | – | – | – | – |
| O=[N+]([O-])c1cc(Cl)ccc1Sc1ccccc1 | 11.3 (≈ 42.5 µM) | – | – | – | 15.6 (≈ 58.7 µM) | 43.1 (≈ 162 µM) | 11.5 (≈ 43.3 µM) | > 30 | – | – | – | – |
| C[N+](C)(CCCNc1cc(Cl)ccc1Sc1ccccc1)C(c1ccccc1)c1ccccc1 | – | – | – | – | – | – | – | – | 5.3 | – | – | – |
| O=C(Nc1cc(Cl)ccc1Sc1ccccc1)c1ccccc1 | 19.8 (≈ 58.3 µM) | 49.6 | 24.5 | 37.7 | > 30 | 9 (≈ 26.5 µM) | 8.7 (≈ 25.6 µM) | > 30 | – | – | – | – |
| CC(C)(C)c1ccc([N+](C)(C)CCCN)cc1 | > 30 | – | 0.15 | – | > 30 | > 300 | > 30 | > 30 | – | – | 0.6 | – |
| CCCC(=O)Nc1cc(Cl)ccc1Sc1ccccc1 | 9.4 (≈ 30.7 µM) | 30.5 | 11.3 | 42.6 | 19.1 (≈ 62.5 µM) | > 300 | 14.2 (≈ 46.4 µM) | > 30 | – | – | – | – |
| Nc1cc(Cl)ccc1Sc1ccccc1 | 6.7 (≈ 28.4 µM) | – | 150 | 860 | 11.3 (≈ 47.9 µM) | 47.9 (≈ 203 µM) | 4.4 (≈ 18.7 µM) | > 30 | – | – | – | – |
| CC(C)(C)c1ccc([N+](C)(C)CCCNc2cc(Cl)ccc2Sc2ccccc2)cc1 | < 1.1 | – | – | – | 0.6 | 2.14 | 0.01 | 3.9 | 6.5 | 2.67 | – | – |
| C[N+](C)(CCCNc1cc(Cl)ccc1Sc1ccccc1)c1ccc(Cl)c(Cl)c1 | – | – | – | – | – | – | – | – | 1.69 | – | – | Not Active |
